Here are results for 17 molecules from publication PMC6136361 (Journal of Enzyme Inhibition and Medicinal Chemistry, 2018).

Values joined by “and” are separate entries in the source; they are usually repeats but may differ in a detail not shown here. Identical values can stand only once. Like-named read-outs stand apart in the source and are kept apart here.

In series [1] the test system is HepG-2 cells. Briefly: Cytotoxicity, Sulforhodamine-B. It is filed as cell-based, human. Particulars: for IC50: Homo sapiens.
A further series relates to HCT-116 cells. As to the kind of experiment: Cytotoxicity, Sulforhodamine-B. It counts as cell-based. Particulars: Homo sapiens. In a few lines: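 SRB viability: cells seeded at 5 × 10^4–10^5/well and left to attach 24 h. Test compound (DMSO, diluted in saline) at 0.001–100 µM for 48 h, four wells per concentration; vehicle-only controls. Fixed cold 50% TCA 1 h at 4 °C, stained 0.4% SRB in 1% acetic acid 30 min, dye solubilised in 10 mM tris base pH 10.5, OD 564 nm. Survival fraction = OD treated/OD control; IC50 from survival-concentration plot; repeated three times.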

Another series deals with VEGFR-2 (Homo sapiens, UniProt P35968). Briefly: biochemical. It counts as biochemical.
Chain of VEGFR-2 (P35968 20-1356): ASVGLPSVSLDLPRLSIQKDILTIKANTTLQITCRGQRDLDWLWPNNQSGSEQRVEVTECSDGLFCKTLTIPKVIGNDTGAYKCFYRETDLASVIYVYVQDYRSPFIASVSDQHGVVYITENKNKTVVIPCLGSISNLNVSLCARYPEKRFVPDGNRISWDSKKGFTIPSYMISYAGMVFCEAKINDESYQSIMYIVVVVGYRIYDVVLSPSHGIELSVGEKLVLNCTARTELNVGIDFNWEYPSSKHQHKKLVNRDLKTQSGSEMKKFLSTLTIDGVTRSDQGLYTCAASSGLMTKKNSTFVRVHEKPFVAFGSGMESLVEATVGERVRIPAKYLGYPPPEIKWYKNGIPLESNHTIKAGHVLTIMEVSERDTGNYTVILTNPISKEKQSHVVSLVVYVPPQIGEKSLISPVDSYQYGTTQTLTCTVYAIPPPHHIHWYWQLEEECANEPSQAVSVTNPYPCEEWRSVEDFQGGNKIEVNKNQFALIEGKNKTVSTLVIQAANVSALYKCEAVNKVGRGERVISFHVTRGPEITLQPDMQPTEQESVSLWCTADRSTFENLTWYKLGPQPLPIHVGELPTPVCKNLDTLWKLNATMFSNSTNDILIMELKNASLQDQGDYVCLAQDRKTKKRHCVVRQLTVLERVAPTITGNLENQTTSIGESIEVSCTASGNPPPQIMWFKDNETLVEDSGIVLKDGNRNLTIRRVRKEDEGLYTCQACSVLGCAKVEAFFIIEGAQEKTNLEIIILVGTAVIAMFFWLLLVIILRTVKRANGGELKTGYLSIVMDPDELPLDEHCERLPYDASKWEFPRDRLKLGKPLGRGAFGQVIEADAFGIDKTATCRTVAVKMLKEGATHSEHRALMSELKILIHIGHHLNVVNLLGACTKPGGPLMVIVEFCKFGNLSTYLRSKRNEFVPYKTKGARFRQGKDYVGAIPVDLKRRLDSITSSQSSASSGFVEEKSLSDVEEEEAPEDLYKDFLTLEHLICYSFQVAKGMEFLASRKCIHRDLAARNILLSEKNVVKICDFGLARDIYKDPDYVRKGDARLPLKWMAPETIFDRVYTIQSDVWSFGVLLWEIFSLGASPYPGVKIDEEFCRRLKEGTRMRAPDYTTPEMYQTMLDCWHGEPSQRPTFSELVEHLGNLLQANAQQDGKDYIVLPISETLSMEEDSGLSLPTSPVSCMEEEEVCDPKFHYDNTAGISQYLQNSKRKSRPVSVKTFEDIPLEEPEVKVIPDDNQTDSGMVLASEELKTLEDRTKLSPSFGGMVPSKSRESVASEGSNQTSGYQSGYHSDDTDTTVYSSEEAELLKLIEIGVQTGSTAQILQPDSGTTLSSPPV
Another series deals with caspase-3. As to the kind of experiment: ELISA immunoassay of active caspase-3 level in HepG-2 cells. It is filed as cell-based, human. Particulars: HepG-2, at IC50, 24 h.
In a further series the test system is Bcl-2. As to the kind of experiment: ELISA immunoassay of Bcl-2 level in HepG-2 cells. It is filed as cell-based, human. Particulars: HepG-2, at IC50, 24 h.
Series [2] concerns HepG-2 cells. Briefly: FITC-annexin V / PI staining for apoptosis. It is filed as cell-based, human. Particulars: HepG-2, at IC50, 24 h.
The subject of a further series is p53. As to the kind of experiment: ELISA immunoassay of p53 level in HepG-2 cells. It counts as cell-based, human. Particulars: HepG-2, at IC50, 24 h.
Series [3] relates to HepG-2 cells. Briefly: DNA-flow cytometry cell cycle analysis. It counts as cell-based, human. Particulars: HepG-2, at IC50, 24 h. A digest of the protocol:
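HepG-2 cells exposed to test compound for 24 h, with an untreated control. Cells washed twice in ice-cold PBS, pelleted, fixed in ice-cold 70% ethanol, treated with 0.1 mg/mL RNase and stained with propidium iodide. DNA content measured by flow cytometry to give cell-cycle phase distribution. Fold change versus control; mean ± SEM, n = 4, one-way ANOVA with Tukey test.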

The next series deals with caspase-7. Briefly: ELISA immunoassay of active caspase-7 level in HepG-2 cells. It counts as cell-based, human. Particulars: HepG-2, at IC50, 24 h.
A further series concerns Bax. Briefly: ELISA immunoassay of Bax level in HepG-2 cells. It is filed as cell-based, human.
For a further series, the target named is β-tubulin (Homo sapiens, UniProt P07437). Briefly: β-tubulin polymerization inhibition assay. It counts as cell-based.
Chain of β-tubulin (P07437 whole entry): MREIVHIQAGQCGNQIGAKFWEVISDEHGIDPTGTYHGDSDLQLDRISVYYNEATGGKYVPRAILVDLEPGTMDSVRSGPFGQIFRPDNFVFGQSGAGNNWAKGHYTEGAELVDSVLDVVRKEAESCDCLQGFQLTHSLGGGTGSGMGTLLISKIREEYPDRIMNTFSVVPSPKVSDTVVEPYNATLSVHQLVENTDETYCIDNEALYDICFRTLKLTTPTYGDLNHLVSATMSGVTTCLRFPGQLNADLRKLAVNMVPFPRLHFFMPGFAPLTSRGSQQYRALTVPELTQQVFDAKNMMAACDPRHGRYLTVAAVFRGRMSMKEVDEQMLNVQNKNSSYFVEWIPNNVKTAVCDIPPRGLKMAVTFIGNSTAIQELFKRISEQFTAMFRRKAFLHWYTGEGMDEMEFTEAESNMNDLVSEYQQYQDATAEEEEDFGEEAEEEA
Chain of β-tubulin (P68363 whole entry partner): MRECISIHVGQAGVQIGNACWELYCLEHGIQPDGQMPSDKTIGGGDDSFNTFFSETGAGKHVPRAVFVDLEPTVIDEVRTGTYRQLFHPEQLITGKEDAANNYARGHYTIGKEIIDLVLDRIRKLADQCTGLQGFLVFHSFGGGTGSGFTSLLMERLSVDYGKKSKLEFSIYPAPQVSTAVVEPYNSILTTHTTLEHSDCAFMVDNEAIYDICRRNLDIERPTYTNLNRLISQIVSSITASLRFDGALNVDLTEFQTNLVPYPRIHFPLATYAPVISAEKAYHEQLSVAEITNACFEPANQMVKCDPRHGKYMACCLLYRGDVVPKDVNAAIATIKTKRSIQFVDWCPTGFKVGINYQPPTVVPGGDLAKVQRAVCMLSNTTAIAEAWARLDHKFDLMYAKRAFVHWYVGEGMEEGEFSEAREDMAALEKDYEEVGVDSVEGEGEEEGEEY
Setting [4] is: HepG2, 48 h, read-out: IC50 HepG-2.
The mark [5] stands for this setting: HCT-116, 48 h, read-out: IC50 HCT-116.
Where [6] appears, read: HepG2, read-out: Experimental cytotoxicity pIC50 (converted).

Consider `COc1ccc(NC(=O)c2c(Nc3ccccc3)sc(C#N)c2NC(=O)CNc2ccccc2Cl)cc1` [Compound 11, 5-Cyano-N-(4-methoxyphenyl)-4-[2-(2-chlorophenyl)aminoacetamido]-2-phenylaminothiophene-3-carboxamide], for which the IC50 worked out at 31.3 ± 3.61 µM in the series on HepG-2 cells [1] (setting [4]) and 52.2 ± 5.54 µM with HCT-116 cells (setting [5]).

On to `COc1ccc(NC(=O)c2c(Nc3ccccc3)sc(C#N)c2NC(=O)CNc2ccc(Br)cc2)cc1` [Compound 6, 4-[2-(4-Bromophenyl)amino-acetamido]-5-cyano-N-(4-methoxyphenyl)-2-phenylaminothiophene-3-carboxamide], for which the IC50 in the series on HepG-2 cells [1] (setting [4]) was 3.51 ± 0.22 µM; in the series with HepG-2 cells [1] (setting [6]), 3.5 µM; with HepG-2 cells [1] (HepG2, read-out: HepG-2 IC50), 3.51 µM; against VEGFR-2, 0.93 ± 0.19 µM; in the series on HCT-116 cells (setting [5]) it was 3.13 ± 0.21 µM.

`COc1ccc(NC(=O)c2c(Nc3ccccc3)sc(C#N)c2NC(=O)CNc2ccccc2[N+](=O)[O-])cc1` [Compound 12, 5-Cyano-N-(4-methoxyphenyl)-4-[2-(2-nitrophenyl)amino-acetamido]-2-phenylaminothiophene-3-carboxamide]: the IC50 in the series with HepG-2 cells [1] (setting [4]) turned out to be 43.3 ± 4.23 µM; in the series on HCT-116 cells (setting [5]), 60.1 ± 7.41 µM.

In the case of `COc1ccc(C=NNC(=O)c2sc(Nc3ccccc3)c(C(=O)Nc3ccc(OC)cc3)c2NC(C)=O)cc1` [Compound 20, 4-Acetamido-5-[2-(4-methoxybenzylidene)hydrazinocarbonyl] -N-(4-methoxyphenyl)-2-(phenylamino)thiophene-3-carboxamide], the IC50 in the series on HepG-2 cells [1] (setting [4]) was 4.96 ± 0.45 µM; in the series on HepG-2 cells [1] (setting [6]) it was 8.7 µM; with HepG-2 cells [1] (HepG2, read-out: HepG-2 IC50), 4.96 µM; on VEGFR-2, 1.71 ± 0.21 µM; in the series on HCT-116 cells (setting [5]), 3.12 ± 0.31 µM.

Turning to `COc1ccc(NC(=O)c2c(Nc3ccccc3)sc(C(=O)NN=Cc3ccc(Br)cc3)c2NC(C)=O)cc1` [Compound 18, 4-Acetamido-5-[2-(4-bromobenzylidene)hydrazinocarbonyl]-N-(4-methoxyphenyl)-2-phenylaminothiophene-3-carboxamide], the IC50 in the series on HepG-2 cells [1] (setting [4]) is 10.1 ± 1.12 µM; with HepG-2 cells [1] (setting [6]), 10.4 µM; with HCT-116 cells (setting [5]), 7.41 ± 0.62 µM.

In the case of `COc1ccc(NC(=O)c2c(Nc3ccccc3)sc(C(=O)NN=Cc3cc(OC)c(OC)c(OC)c3)c2NC(C)=O)cc1` [Compound 23, 4-Acetamido-N-(p-methoxyphenyl)-2-phenylamino-5-[2-(3,4,5-trimethoxybenzylidene)hydrazinocarbonyl]thiophene-3-carboxamide], the IC50 in the series on HepG-2 cells [1] (setting [4]) is 10.82 ± 0.065 µM; in the series with HepG-2 cells [1] (setting [6]), 5.1 µM; in the series on HepG-2 cells [1] (HepG2, read-out: HepG-2 IC50), 10.8 µM; against VEGFR-2, 5.21 ± 0.32 µM; in the series on HCT-116 cells (setting [5]), 6.46 ± 0.49 µM.

Take `COc1ccc(NC(=O)c2c(Nc3ccccc3)sc(C#N)c2NC(=O)CNc2ccc(Cl)cc2)cc1` [Compound 5, 4-[2-(4-Chlorophenyl)aminoacetamido]-5-cyano-N-(4-methoxyphenyl)-2-phenylaminothiophene-3-carboxamide]: in the series on caspase-3, the “caspase-3 level, fold increase compared to the control” value is “about 11.2 fold”. The “Bcl-2 level, fold decrease compared to the control” value with Bcl-2 was found to be 2.2 fold. For the same molecule, in the series on HepG-2 cells [2], the “early apoptosis fold increase vs control” value is 8 fold. Also, the “late apoptosis fold increase vs control” value in the series with HepG-2 cells [2] is given as 23 fold. In addition, the “late apoptotic cells percentage (Q2)” value in the series on HepG-2 cells [2] (control 0.34%) came to 7.85%. For the same molecule, the “early apoptotic cells percentage (Q4)” value in the series on HepG-2 cells [2] (control 0.72%) was 5.47%. In addition, in the series with HepG-2 cells [1] (HepG-2 cells), the “fold higher cytotoxicity than Sorafenib” value was 2.31 fold and 2.3 fold. In addition, the IC50 in the series with HepG-2 cells [1] (setting [4]) turned out to be 1.92 ± 0.12 µM; with HepG-2 cells [1] (HepG2, read-out: HepG-2 IC50) it was 1.92 µM; in the series on HCT-116 cells (setting [5]), 7.83 ± 0.61 µM. For the same molecule, the “p53 protein level, fold increase compared with the control” value with p53 was “about 3.4 fold”. On VEGFR-2, the “fold more potent than Sorafenib against VEGFR-2” value worked out at 4 fold. The “G2/M arrest, fold increase compared to the control” value in the series on HepG-2 cells [3] is recorded as “about 2 fold”. The “apoptotic sub-G1 cell population” value in the series with HepG-2 cells [3] (control 0.10%) is recorded as 8.23%. The “caspase-7 level, fold increase compared to the control” value in the series on caspase-7 is reported as around 6.9 fold. The “Bax/Bcl-2 ratio, fold elevation compared to the control” value with Bax (HepG-2, at IC50) is given as 30 fold. For the same molecule, the “Bax level, fold increase compared to the control” value in the series on Bax (HepG-2, at IC50, 24 h) is given as 6.6 fold. Further, at β-tubulin (at their IC50 values on HepG-2 cells), the “%β-TUB polymerization inhibition” value is 72.61 ± 0.14%. The β-tubulin polymerization inhibition at β-tubulin (at their IC50 values, HepG-2 cells) was 72% and 73%.

Turning to `COc1ccc(NC(=O)c2c(Nc3ccccc3)sc(C(=O)NN=Cc3ccc(C)cc3)c2NC(C)=O)cc1` [Compound 19, 4-Acetamido-5-[2-(4-methylbenzylidene)hydrazinocarbonyl]-N-(4-methoxyphenyl)-2-phenylaminothiophene-3-carboxamide], the figures for the IC50 with HepG-2 cells [1] (setting [4]), in the series on HepG-2 cells [1] (setting [6]) and in the series on HCT-116 cells (setting [5]) were 12.2 ± 1.31 µM, 12.2 µM and 21.4 ± 1.82 µM, respectively.

`COc1ccc(NC(=O)c2c(Nc3ccccc3)sc(C(=O)NN=Cc3ccc(Cl)cc3)c2NC(C)=O)cc1` [Compound 17, 4-Acetamido-5-[2-(4-chlorobenzylidene)hydrazinocarbonyl]-N-(4-methoxyphenyl)-2-phenylaminothiophene-3-carboxamide]: the IC50 with HepG-2 cells [1] (setting [4]) is 9.5 ± 0.86 µM; in the series with HepG-2 cells [1] (setting [6]), 9.5 µM; in the series on HepG-2 cells [1] (HepG2, read-out: HepG-2 IC50) it was 9.5 µM; against VEGFR-2, 5.91 ± 0.23 µM; with HCT-116 cells (setting [5]), 9.24 ± 1.02 µM.

Take `COc1ccc(NC(=O)c2c(Nc3ccccc3)sc(C#N)c2NC(=O)CNc2ccc(O)cc2)cc1` [Compound 8, 5-Cyano-N-(4-methoxyphenyl)-4-[2-(4-hydroxyphenyl)amino-acetamido]-2-phenylaminothiophene-3-carboxamide]: the IC50 was 10.4 ± 1.08 µM in the series with HepG-2 cells [1] (setting [4]), 10.4 µM in the series with HepG-2 cells [1] (setting [6]) and 16.2 ± 1.52 µM in the series on HCT-116 cells (setting [5]).

Turning to `COc1ccc(NC(=O)c2c(Nc3ccccc3)sc(C(=O)NN=Cc3ccccc3)c2NC(C)=O)cc1` [Compound 16, 4-Acetamido-5-(2-benzylidenehydrazinocarbonyl)-N-(4-methoxyphenyl)-2-phenylaminothiophene-3-carboxamide], the IC50 in the series on HepG-2 cells [1] (setting [4]) was 21.4 ± 2.91 µM; in the series with HepG-2 cells [1] (setting [6]) it was 21 µM; in the series with HCT-116 cells (setting [5]) it was 19.2 ± 1.46 µM.

For the molecule `COc1ccc(NC(=O)c2c(Nc3ccccc3)sc(C#N)c2NC(=O)CNc2ccc([N+](=O)[O-])cc2)cc1` [Compound 10, 5-Cyano-N-(4-methoxyphenyl)-4-[2-(4-nitrophenyl)aminoacetamido]-2-phenylaminothiophene-3-carboxamide], the IC50 in the series with HepG-2 cells [1] (setting [4]) is 9.71 ± 0.86 µM; in the series on HepG-2 cells [1] (setting [6]) it was 9.7 µM; in the series on HepG-2 cells [1] (HepG2, read-out: HepG-2 IC50) it was 9.71 µM; against VEGFR-2, 3.92 ± 0.16 µM; with HCT-116 cells (setting [5]), 5.12 ± 0.42 µM.

As for `CNC(=O)c1cc(Oc2ccc(NC(=O)Nc3ccc(Cl)c(C(F)(F)F)c3)cc2)ccn1` [Sorafenib, reference compound], the IC50 in the series with HepG-2 cells [1] (HepG2, read-out: HepG-2 IC50) came out at 4.43 µM; in the series on HCT-116 cells (HCT-116, read-out: IC50 against HCT-116 cells), 3.22 µM.

As for `COc1ccc(NC(=O)c2c(Nc3ccccc3)sc(C#N)c2NC(=O)CNc2ccc(OC)c(OC)c2)cc1` [Compound 13, 5-Cyano-N-(4-methoxyphenyl)-4-[2-(3,4-dimethoxyphenyl)amino-acetamido]-2-phenylaminothiophene-3-carboxamide], the results for the IC50 in the series with HepG-2 cells [1] (setting [4]), in the series with HepG-2 cells [1] (setting [6]) and in the series with HCT-116 cells (setting [5]) were 15.2 ± 1.62 µM, 15.2 µM and 10.3 ± 1.31 µM, respectively.

Turning to `COc1ccc(NC(=O)c2c(Nc3ccccc3)sc(C#N)c2NC(=O)CNc2ccccc2)cc1` [Compound 4, 5-Cyano-N-(4-methoxyphenyl)-2-phenylamino-4-(2-phenylamino-acetamido)thiophene-3-carboxamide], the results for the IC50 in the series on HepG-2 cells [1] (setting [4]) and with HCT-116 cells (setting [5]) were 74.3 ± 5.98 µM and 64.1 ± 7.51 µM, respectively.

As for `COc1ccc(NCC(=O)Nc2c(C#N)sc(Nc3ccccc3)c2C(=O)Nc2ccc(OC)cc2)cc1` [Compound 9, 5-Cyano-N-(4-methoxyphenyl)-4-[2-(4-methoxyphenyl)amino-acetamido]-2-phenylaminothiophene-3-carboxamide], the values for the IC50 in the series on HepG-2 cells [1] (setting [4]), in the series on HepG-2 cells [1] (setting [6]) and in the series on HCT-116 cells (setting [5]) were 14.3 ± 1.23 µM, 14 µM and 21.4 ± 1.92 µM, respectively.

Turning to `COc1ccc(NC(=O)c2c(Nc3ccccc3)sc(C#N)c2NC(=O)CNc2ccc(C)cc2)cc1` [Compound 7, 5-Cyano-N-(4-methoxyphenyl)-2-phenylamino-4-[2-(4-methylphenyl)amino-acetamido]thiophene-3-carboxamide], the figures for the IC50 with HepG-2 cells [1] (setting [4]), in the series on HepG-2 cells [1] (setting [6]) and with HCT-116 cells (setting [5]) were 24.3 ± 1.96 µM, 24 µM and 18.4 ± 1.23 µM, respectively.
